Data as given in publication PMC11370551 (bioRxiv, 2024).

What was measured:
Assay type in all cases: in vivo, mouse
Lepob/ob obese mice [1] = test: Efficacy in obese Lepob/ob mice after SC injection
How it was run: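 Obese Lepob/ob mice (n = 6 per compound; 3 males, 3 females) got a single subcutaneous 10 mg/kg injection. Untreated non-obese C57BL/6J mice (3 males, 3 females) gave healthy baselines. Body weight was tracked as % change from Day 0. Blood glucose was read after 6 h fasting. IP glucose tolerance: 2 g/kg after 5–6 h fast. ITT: insulin 2.5 IU/kg at 240 h, AUC0–90 min, k-ITT. Analysis: two-way ANOVA and multiparametric t-tests.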

female WT Swiss mice [2] = test: Ip-GTT in WT Swiss mice; details: 6 days ([…]) after single SC 10 mg/kg; glucose 2 g/kg IP; naïve 21,354 ± 431
How it was run: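 Female WT Swiss mice got a single subcutaneous injection of test compound at 10 mg/kg (~25 nmol). […] AUCs were compared by non-parametric t-tests.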

female WT Swiss mice [3] = test: Safety profile and MTD in female WT Swiss mice; details: SC
How it was run: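 A GLP-1 receptor agonist was injected subcutaneously into WT mice at 0.5 (~5 nmol), 3 (~30 nmol) or 10 mg/kg (~100 nmol) to check tolerability before the painting studies.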

Lepob/ob obese mice [4] = test: Efficacy in obese Lepob/ob mice after IP injection; details: single IP 10 mg/kg
How it was run: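 Obese Lepob/ob mice got a single intraperitoneal 10 mg/kg injection of test compound; the other arm of the route comparison was subcutaneous. Body weight was tracked as % change from Day 0. Fasting blood glucose was measured. Insulin response was assessed 10 days post-injection.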

## Semaglutide
Lepob/ob obese mice [1]; for 3 days after single SC 10 mg/kg (~170 nmol), n = 6
  body weight loss: about 8.3 ± 0.5%
Lepob/ob obese mice [1]; single SC 10 mg/kg
  duration of significant body weight loss: 3 days
Lepob/ob obese mice [1]; single SC 10 mg/kg, both sexes combined
  duration of blood glucose down-regulation: up to 10 days
Female WT Swiss mice [2]
  Ip-GTT AUC0–120min: 21,282 ± 795
Female WT Swiss mice [3]; WT mice, doses 0.5, 3, 10 mg/kg
  dose from which hypoglycemia was observed: ≥ 0.5 mg/kg
Female WT Swiss mice [3]; female WT Swiss mice
  MTD (maximum tolerated dose among the assessed range): 10 mg/kg
Lepob/ob obese mice [4]
  duration of sustained body weight loss: up to 7 days
Lepob/ob obese mice [4]; 240 h p.i.
  fasting blood glucose lowering after 10 days: no more efficacy
